ChEMBL document CHEMBL1143169, “Highly water-soluble prodrugs of anthelmintic benzimidazole carbamates: synthesis, pharmacodynamics, and pharmacokinetics” (J Med Chem, 2008)
Each block holds one molecule with its values, some of them ahead of it. Activity calls are given as the source filed them. The calls are words filed in the database; no cut-off is given here.

Tests used:
[1] = Cmax in pig at 5.0 mg/kg, po; format: ADME, organism-based, Sus scrofa; design: dose 5 mg/kg, route oral; details: in vivo
Outline: (§1)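 Swine received a single oral dose of 5.0 mg/kg, given as an aqueous solution or suspension. Plasma levels of fenbendazole, fenbendazole sulfoxide and fenbendazole sulfone were measured over time. Cmax, Tmax and AUC were derived for each analyte.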

[2] = Tmax in pig at 5.0 mg/kg, po; format: ADME, organism-based, Sus scrofa; design: dose 5 mg/kg, route oral; details: in vivo; outline: as §1
[3] = AUC in pig at 5.0 mg/kg, po; format: ADME, organism-based, Sus scrofa; design: dose 5 mg/kg, route oral; details: plasma; outline: as §1
Sus scrofa [4] = assay: Cmax in pig at 5.0 mg/kg, po assessed as fenbendazole sulfoxide level; format: ADME, organism-based; design: dose 5 mg/kg, route oral; details: in vivo; outline: as §1
Sus scrofa [5] = assay: Tmax in pig at 5.0 mg/kg, po assessed as fenbendazole sulfoxide level; format: ADME, organism-based; design: dose 5 mg/kg, route oral; details: in vivo; outline: as §1
Sus scrofa [6] = assay: AUC in pig at 5.0 mg/kg, po assessed as fenbendazole sulfoxide level; format: ADME, organism-based, Plasma; design: dose 5 mg/kg, route oral; details: in vivo; outline: as §1
Sus scrofa [7] = assay: Cmax in pig at 5.0 mg/kg, po assessed as fenbendazole sulfone level; format: ADME, organism-based; design: dose 5 mg/kg, route oral; details: in vivo; outline: as §1
Sus scrofa [8] = assay: Tmax in pig at 5.0 mg/kg, po assessed as fenbendazole sulfone level; format: ADME, organism-based; design: dose 5 mg/kg, route oral; details: in vivo; outline: as §1
Sus scrofa [9] = assay: AUC in pig at 5.0 mg/kg, po assessed as fenbendazole sulfone level; format: ADME, organism-based, Plasma; design: dose 5 mg/kg, route oral; details: in vivo; outline: as §1
[10] = Aqueous solubility at pH 7.4; format: physicochemical
[11] = Aqueous stability of the compound; format: physicochemical; details: buffer
Outline: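 The compound was dissolved in water at 50 mM and held at pH 5 and at pH 9 for 8 h at room temperature. Remaining intact compound was measured by UV-HPLC.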

Sus scrofa [12] = assay: (§2) Tmax in pig at 6.8 mg/kg, po assessed as sodium (2-(methoxycarbonyl)-5-(phenylsulphonyl)-1H-benzo[d]imidazol-1-yl)methyl phosphate level; format: ADME, organism-based; design: dose 6.8 mg/kg, route oral; details: in vivo
Sus scrofa [13] = assay: (§3) AUC in pig at 6.8 mg/kg, po assessed as sodium (2-(methoxycarbonyl)-5-(phenylsulphonyl)-1H-benzo[d]imidazol-1-yl)methyl phosphate level; format: ADME, organism-based, Plasma; design: dose 6.8 mg/kg, route oral; details: in vivo
Sus scrofa [14] = assay: Cmax in pig at 6.8 mg/kg, po assessed as sodium (2-(methoxycarbonyl)-5-(phenylsulphonyl)-1H-benzo[d]imidazol-1-yl)methyl phosphate; format: ADME, organism-based; design: dose 6.8 mg/kg, route oral; details: in vivo
Sus scrofa [15] = assay: as §2; format: ADME, organism-based; design: dose 6.8 mg/kg, route oral; details: in vivo; remark: listed apart in the source
Sus scrofa [16] = assay: as §3; format: ADME, organism-based, Plasma; design: dose 6.8 mg/kg, route oral; details: in vivo; remark: listed apart in the source
Oesophagostomum dentatum [17] = assay: Anthelmintic activity against Oesophagostomum dentatum infected pig assessed as reduction in fecal egg shedding; format: functional
Oesophagostomum dentatum [18] = assay: Anthelmintic activity against Oesophagostomum dentatum infected pig assessed as worm burden reduction; format: functional
Sus scrofa [19] = assay: Cmax in pig at 6.8 mg/kg, po; details: in vivo

Structure (SMILES): COC(=O)Nc1nc2ccc(Sc3ccccc3)cc2[nH]1 [FENBENDAZOLE]
- Cmax [1]: 50 ng/mL
- Tmax [2]: 5.4 h
- AUC [3]: 310 ng·h/mL
- Cmax (Sus scrofa [4]): 1090 ng/mL
- Tmax (Sus scrofa [5]): 17 h
- AUC (Sus scrofa [6]): 35000 ng·h/mL
- Cmax (Sus scrofa [7]): 380 ng/mL
- Tmax (Sus scrofa [8]): 34 h
- AUC (Sus scrofa [9]): 12730 ng·h/mL

Structure (SMILES): COC(=O)Nc1nc2cc(C(=O)c3ccc(F)cc3)ccc2n1COP(=O)([O-])O.[Na+]
- solubility [10]: > 50 mM
- Stability [11]: > 8 h

Structure (SMILES): COC(=O)Nc1nc2cc([S+]([O-])c3ccccc3)ccc2n1COP(=O)([O-])O.[Na+] (stereo unspecified)
- solubility [10]: > 50 mM
- Stability [11]: > 8 h

Structure (SMILES): COC(=O)Nc1nc2cc(Sc3ccccc3)ccc2[nH]1
- Activity (Oesophagostomum dentatum [17]): Active
- Activity (Oesophagostomum dentatum [18]): Active

Further lines, with some results ahead:

- solubility [10]: > 50 mM
- Stability [11]: > 8 h
Structure (SMILES): CCCCc1ccc2c(c1)nc(NC(=O)OC)n2COP(=O)([O-])O.[Na+]

- solubility [10]: > 50 mM
- Stability [11]: > 8 h
Structure (SMILES): CCCSc1ccc2c(c1)nc(NC(=O)OC)n2COP(=O)([O-])O.[Na+]

- solubility [10]: 130 mM
- Stability [11]: > 8 h
- Tmax (Sus scrofa [12]): 15 h
- AUC (Sus scrofa [13]): 58770 ng·h/mL
- Cmax (Sus scrofa [14]): 780 ng/mL
- Tmax (Sus scrofa [15]): 36 h
- AUC (Sus scrofa [16]): 31150 ng·h/mL
- Cmax (Sus scrofa [19]): 1410 ng/mL
Structure (SMILES): COC(=O)Nc1nc2cc(Sc3ccccc3)ccc2n1COP(=O)([O-])O.[Na+]
- Activity (Oesophagostomum dentatum [17]): Active
- Activity (Oesophagostomum dentatum [18]): Active

- solubility [10]: > 50 mM
- Stability [11]: > 8 h
Structure (SMILES): COC(=O)Nc1nc2cc(C(=O)c3ccccc3)ccc2n1COP(=O)([O-])O.[Na+]
